According to ChEMBL document CHEMBL5303300, “EUbOPEN Chemogenomics Library - Multiplex” (2023):
Where “and” joins values, the source holds several entries; their conditions need not be identical. Identical values can stand only once.

Tested on: U2OS
Test: Multiplex assay against U2OS
Format: toxicity, cell-based
Conditions: human, number of replicates 2
How it was run: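 Compound was added to live cells that had been stained at seeding with Hoechst33342, BioTracker Green Microtubule Cytoskeleton Dye, MitoTracker Red and Annexin V Alexa Fluor 680, and imaging followed on a CQ1 microscope at 37°C and 5% CO2. CellPathfinder machine-learning gating divided cells into Hoechst high-intensity objects or normal cells, normal cells into healthy, pyknosed or fragmented nuclei, and pyknosed cells into mitotic or apoptotic. Tubulin, mitochondrial-mass and membrane-permeability phenotypes are per cents of healthy-nucleus cells.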

[1] = 12 h, 1 µM, compound concentration 1 uM
[2] = 12 h, 10 µM, compound concentration 10 uM
[3] = 24 h, 1 µM, compound concentration 1 uM
[4] = 24 h, 10 µM, compound concentration 10 uM
[5] = 48 h, 1 µM, compound concentration 1 uM
[6] = 48 h, 10 µM, compound concentration 10 uM

CCn1c(-c2nonc2N)nc2cncc(C(=O)N3CC[C@H](N)C3)c21.Cl was tested, and the “Population Apoptotic (%)” value [1] was 50% and 90%, the “Population Fragmented Nuclei (%)” value [1] was 13% and 3% and the “Population Healthy Nuclei (%)” value [1] was 73% and 87%. For the same compound, the “Population Hoechst High Intensity Objects (%)” value [1] was 0%, the “Population Membrane Permeable-Phenotype (%)” value [1] was 0% and 1% and the “Population Mitochondria Different-Phenotype (%)” value [1] was 4% and 0%. The “Population Normal (%)” value [1] was 100%, the “Population Pyknosed Nuclei (%)” value [1] was 13% and 9% and the “Population Tubulin-Different-Phenotype (%)” value [1] was 72% and 77%. The “Population Apoptotic (%)” value [2] was 75% and 35%, the “Population Healthy Nuclei (%)” value [2] was 69% and 78% and the “Population Hoechst High Intensity Objects (%)” value [2] was 0%. For the same compound, the “Population Membrane Permeable-Phenotype (%)” value [2] was 5% and 0%, the “Population Mitochondria Different-Phenotype (%)” value [2] was 0% and the “Population Mitotic Cells (%)” value [2] was 25% and 64%. For the same compound, the “Population Normal (%)” value [2] was 100%, the “Population Pyknosed Nuclei (%)” value [2] was 8% and 16% and the “Population Tubulin-Different-Phenotype (%)” value [2] was 67% and 87%. The “Population Apoptotic (%)” value [3] was 80% and 96%, the “Population Fragmented Nuclei (%)” value [3] was 5% and 3% and the “Population Healthy Nuclei (%)” value [3] was 80% and 87%. The “Population Hoechst High Intensity Objects (%)” value [3] was 0%, the “Population Membrane Permeable-Phenotype (%)” value [3] was 7% and 0% and the “Population Mitochondria Different-Phenotype (%)” value [3] was 3% and 1%. The “Population Normal (%)” value [3] was 100%, the “Population Pyknosed Nuclei (%)” value [3] was 14% and 9% and the “Population Tubulin-Different-Phenotype (%)” value [3] was 71% and 79%. The “Population Apoptotic (%)” value [4] was 55% and 57%, the “Population Fragmented Nuclei (%)” value [4] was 17% and 8% and the “Population Healthy Nuclei (%)” value [4] was 67% and 77%. The “Population Hoechst High Intensity Objects (%)” value [4] was 0%, the “Population Membrane Permeable-Phenotype (%)” value [4] was 2% and 3% and the “Population Mitochondria Different-Phenotype (%)” value [4] was 0% and 1%. For the same compound, the “Population Mitotic Cells (%)” value [4] was 44% and 42%, the “Population Normal (%)” value [4] was 100% and the “Population Pyknosed Nuclei (%)” value [4] was 15% and 14%. The “Population Tubulin-Different-Phenotype (%)” value [4] was 79% and 89%, the “Population Apoptotic (%)” value [5] was 60% and 82% and the “Population Healthy Nuclei (%)” value [5] was 71% and 89%. The “Population Hoechst High Intensity Objects (%)” value [5] was 0%, the “Population Membrane Permeable-Phenotype (%)” value [5] was 7% and 1% and the “Population Mitochondria Different-Phenotype (%)” value [5] was 2% and 0%. The “Population Mitotic Cells (%)” value [5] was 40% and 17%, the “Population Normal (%)” value [5] was 100% and the “Population Pyknosed Nuclei (%)” value [5] was 9% and 6%. For the same compound, the “Population Tubulin-Different-Phenotype (%)” value [5] was 76% and 81%, the “Population Apoptotic (%)” value [6] was 75% and 74% and the “Population Fragmented Nuclei (%)” value [6] was 15% and 5%. For the same compound, the “Population Healthy Nuclei (%)” value [6] was 69% and 79%, the “Population Hoechst High Intensity Objects (%)” value [6] was 0% and the “Population Membrane Permeable-Phenotype (%)” value [6] was 3% and 4%. For the same compound, the “Population Mitochondria Different-Phenotype (%)” value [6] was 0%, the “Population Mitotic Cells (%)” value [6] was 25% and the “Population Normal (%)” value [6] was 100% and 99%. The “Population Pyknosed Nuclei (%)” value [6] was 15% and the “Population Tubulin-Different-Phenotype (%)” value [6] was 68% and 91%.
For Cc1ccc(C(=O)Nc2cc(N3CCN(C)CC3)cc(C(F)(F)F)c2)cc1-n1cc(-c2cnn(C)c2C)nn1.Cl, the “Population Apoptotic (%)” value [1] was 25% and 60%, the “Population Healthy Nuclei (%)” value [1] was 70% and 79% and the “Population Hoechst High Intensity Objects (%)” value [1] was 0%. The “Population Membrane Permeable-Phenotype (%)” value [1] was 12% and 17%, the “Population Mitotic Cells (%)” value [1] was 75% and 39% and the “Population Normal (%)” value [1] was 100%. For the same compound, the “Population Pyknosed Nuclei (%)” value [1] was 8% and 17%, the “Population Tubulin-Different-Phenotype (%)” value [1] was 69% and 29% and the “Population Apoptotic (%)” value [2] was 60% and 83%. The “Population Healthy Nuclei (%)” value [2] was 69% and 51%, the “Population Hoechst High Intensity Objects (%)” value [2] was 0% and the “Population Membrane Permeable-Phenotype (%)” value [2] was 28% and 37%. The “Population Mitochondria Different-Phenotype (%)” value [2] was 42% and 62%, the “Population Mitotic Cells (%)” value [2] was 39% and 16% and the “Population Normal (%)” value [2] was 100%. For the same compound, the “Population Pyknosed Nuclei (%)” value [2] was 24% and 19%, the “Population Tubulin-Different-Phenotype (%)” value [2] was 86% and 87% and the “Population Apoptotic (%)” value [3] was 31% and 70%. The “Population Healthy Nuclei (%)” value [3] was 55% and 73%, the “Population Hoechst High Intensity Objects (%)” value [3] was 0% and the “Population Membrane Permeable-Phenotype (%)” value [3] was 0% and 9%. The “Population Mitotic Cells (%)” value [3] was 68% and 29%, the “Population Normal (%)” value [3] was 100% and the “Population Pyknosed Nuclei (%)” value [3] was 27% and 24%. The “Population Tubulin-Different-Phenotype (%)” value [3] was 68% and 44%, the “Total Cell Count” value [3] was 69 and 193 and the “Population Apoptotic (%)” value [4] was 85%. The “Population Fragmented Nuclei (%)” value [4] was 28% and 10%, the “Population Healthy Nuclei (%)” value [4] was 46% and 50% and the “Population Hoechst High Intensity Objects (%)” value [4] was 3% and 0%. For the same compound, the “Population Membrane Permeable-Phenotype (%)” value [4] was 23% and 42%, the “Population Mitochondria Different-Phenotype (%)” value [4] was 38% and 55% and the “Population Mitotic Cells (%)” value [4] was 14%. The “Population Normal (%)” value [4] was 96% and 99%, the “Population Pyknosed Nuclei (%)” value [4] was 25% and 38% and the “Population Tubulin-Different-Phenotype (%)” value [4] was 69% and 89%. The “Population Apoptotic (%)” value [5] was 69% and 75%, the “Population Fragmented Nuclei (%)” value [5] was 9% and 3% and the “Population Healthy Nuclei (%)” value [5] was 65% and 72%. The “Population Hoechst High Intensity Objects (%)” value [5] was 0%, the “Population Membrane Permeable-Phenotype (%)” value [5] was 4% and 8% and the “Population Mitotic Cells (%)” value [5] was 30% and 24%. For the same compound, the “Population Normal (%)” value [5] was 100% and 99%, the “Population Pyknosed Nuclei (%)” value [5] was 24% and the “Population Tubulin-Different-Phenotype (%)” value [5] was 72% and 41%. The “Population Apoptotic (%)” value [6] was 92% and 100%, the “Population Healthy Nuclei (%)” value [6] was 21% and 26% and the “Population Hoechst High Intensity Objects (%)” value [6] was 0%. The “Population Membrane Permeable-Phenotype (%)” value [6] was 52% and 22%, the “Population Mitochondria Different-Phenotype (%)” value [6] was 63% and 55% and the “Population Mitotic Cells (%)” value [6] was 7% and 0%. For the same compound, the “Population Normal (%)” value [6] was 99% and 100%, the “Population Pyknosed Nuclei (%)” value [6] was 67% and 38% and the “Population Tubulin-Different-Phenotype (%)” value [6] was 86% and 66%.
